Tests used:
CB1 [1] = biological target: T1, CB1 (Homo sapiens, UniProt P21554); format: cell-based
MDCK-mdr1 cells = assay: MDCK-mdr1 permeability assay; format: in vitro ADME, canine; details: apical to basal, 10 μM, 1 h at 37 °C
In short: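 MDCK cells transfected with human MDR1 grown on filters for 4 days to confluence in DMEM/F12 with 10% FBS and antibiotics. Test compound added apically in HBSS with 25 mM D-glucose, HEPES-buffered to pH 7.4. Apical and basal samples collected, dried under nitrogen, and quantified by LC-MS/MS in MRM mode. Percent transfer apical to basal reported; mean of 2–3 measurements.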

[2] = pharmacokinetic evaluation in vivo, plasma and brain levels after oral dosing; design: species or system Sprague–Dawley rats
[3] = metabolic stability in human hepatic S9 fraction; format: in vitro ADME
In short: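 Pooled mixed-gender human hepatic S9 at 1 mg/mL, test compound at 10 μM final. Buffer: 50 mM potassium phosphate pH 7.4, 3 mM MgCl2, NADPH-regenerating system (1 mM NADP, 5 mM glucose-6-phosphate, 1 unit/mL G6PDH). Triplicates sampled at 0, 15, 30, 60, 120 min. Stopped with 3 vol acetonitrile; LC-MS/MS against standard curves in blank matrix. Read-out is percent remaining.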

[4] = SD rats, 2–3 h postdose; cited from earlier work
CB1 [5] = biological target: T1, CB1; format: binding; details: selectivity, [3H]CP55940 displacement

T1 sequence (P21554 whole entry): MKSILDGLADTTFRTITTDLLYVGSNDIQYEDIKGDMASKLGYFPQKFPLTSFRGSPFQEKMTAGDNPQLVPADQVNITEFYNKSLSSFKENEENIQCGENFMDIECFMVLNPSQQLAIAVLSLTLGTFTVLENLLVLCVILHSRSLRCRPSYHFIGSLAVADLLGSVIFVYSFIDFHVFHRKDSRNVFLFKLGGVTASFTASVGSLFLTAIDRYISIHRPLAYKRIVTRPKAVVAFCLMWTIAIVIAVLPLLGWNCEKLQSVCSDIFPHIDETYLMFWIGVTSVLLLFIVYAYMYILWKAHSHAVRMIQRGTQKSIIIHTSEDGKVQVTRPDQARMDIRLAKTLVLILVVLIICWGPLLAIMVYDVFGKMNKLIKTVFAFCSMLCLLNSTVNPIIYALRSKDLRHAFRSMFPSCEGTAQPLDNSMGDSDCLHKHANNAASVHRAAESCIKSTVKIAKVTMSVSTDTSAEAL

| SMILES | Kb (CB1 [1]) | further results |
| --- | --- | --- |
| CC(=O)NC1CCN(c2ncnc3c2nc(-c2ccccc2Cl)n3-c2ccc(Cl)cc2)CC1 [Compound 17g, N-{1-[8-(2-Chlorophenyl)-9-(4-chlorophenyl)-9H-purin-6-yl]-piperidin-4-yl}acetamide] | 631 nM |  |
| Clc1ccc(-n2c(-c3ccccc3Cl)nc3c(NC4CCNCC4)ncnc32)cc1 [Compound 14b, 8-(2-Chlorophenyl)-9-(4-chlorophenyl)-N-(piperidin-4-yl)-9H-purin-6-amine] | 5710 nM |  |
| CC(=O)N1CCC[C@@H](Nc2ncnc3c2nc(-c2ccccc2Cl)n3-c2ccc(Cl)cc2)C1 [Compound 15d, 1-[(3R)-3-{[8-(2-Chlorophenyl)-9-(4-chlorophenyl)-9H-purin-6-yl]-amino}piperidin-1-yl]ethan-1-one] | 920 nM |  |
| CCNC(=O)NC1(c2ccccc2)CCN(c2ncnc3c2nc(-c2ccccc2Cl)n3-c2ccc(Cl)cc2)CC1 [Compound 13b, 1-{1-[8-(2-Chlorophenyl)-9-(4-chlorophenyl)-9H-purin-6-yl]-4-phenylpiperidin-4-yl}-3-ethylurea] | 443 nM |  |
| CCNC(=O)N1CCC(Nc2ncnc3c2nc(-c2ccccc2Cl)n3-c2ccc(Cl)cc2)CC1 [Compound 14c, 4-{[8-(2-Chlorophenyl)-9-(4-chlorophenyl)-9H-purin-6-yl]amino}-N-ethylpiperidine-1-carboxamide] | 1150 nM |  |
| CC(C)NC(=O)N1CCC(Nc2ncnc3c2nc(-c2ccccc2Cl)n3-c2ccc(Cl)cc2)CC1 [Compound 14d, 4-{[8-(2-Chlorophenyl)-9-(4-chlorophenyl)-9H-purin-6-yl]amino}-N-(propan-2-yl)piperidine-1-carboxamide] | 495 nM |  |
| CCCNC(=O)NC1CCN(c2ncnc3c2nc(-c2ccccc2Cl)n3-c2ccc(Cl)cc2)CC1 [Compound 17e, 1-{1-[8-(2-chlorophenyl)-9-(4-chlorophenyl)-9H-purin-6-yl]-piperidin-4-yl}-3-propylurea] | 132 nM |  |
| CS(=O)(=O)NC1CCN(c2ncnc3c2nc(-c2ccccc2Cl)n3-c2ccc(Cl)cc2)CC1 [Compound 17h, N-{1-[8-(2-Chlorophenyl)-9-(4-chlorophenyl)-9H-purin-6-yl]-piperidin-4-yl}methanesulfonamide] | 71 nM |  |
| CC(C)(C)OC(=O)NC1(c2ccccc2)CCN(c2ncnc3c2nc(-c2ccccc2Cl)n3-c2ccc(Cl)cc2)CC1 [Compound 10, tert-Butyl N-{1-[8-(2-chlorophenyl)-9-(4-chlorophenyl)-9H-purin-6-yl]-4-phenylpiperidin-4-yl}carbamate] | 3.9 nM | MDCK-mdr1 A to B (MDCK-mdr1 cells): <1% |
| CS(=O)(=O)NC1(c2ccccc2)CCN(c2ncnc3c2nc(-c2ccccc2Cl)n3-c2ccc(Cl)cc2)CC1 [Compound 12, N-{1-[8-(2-Chlorophenyl)-9-(4-chlorophenyl)-9H-purin-6-yl]-4-phenylpiperidin-4-yl}methanesulfonamide] |  | brain penetration (in words) ([2]; SD rats, 10 mg/kg oral): limited brain penetration; time post dose of maximum concentration ([2]; SD rats, 10 mg/kg oral): 240 min; clearance (in words) ([2]; oral dosing in rats, 10 mg/kg): favorable clearance; oral absorption (in words) ([2]; oral dosing in rats, 10 mg/kg): excellent oral absorption; MDCK-mdr1 A to B (MDCK-mdr1 cells): <1% |
| CC(C)(C)NC(=O)NC1(c2ccccc2)CCN(c2ncnc3c2nc(-c2ccccc2Cl)n3-c2ccc(Cl)cc2)CC1 [Compound 13a, 3-tert-Butyl-1-{1-[8-(2-chlorophenyl)-9-(4-chlorophenyl)-9H-purin-6-yl]-4-phenylpiperidin-4-yl}urea] | 19.2 nM | metabolism in S9 fraction (in words) [3]: significant metabolism; MDCK-mdr1 A to B (MDCK-mdr1 cells): <1% |
| CCCNC(=O)N1CCC(Nc2ncnc3c2nc(-c2ccccc2Cl)n3-c2ccc(Cl)cc2)CC1 [Compound 14e, 4-{[8-(2-Chlorophenyl)-9-(4-chlorophenyl)-9H-purin-6-yl]amino}-N-propylpiperidine-1-carboxamide] | 1960 nM |  |
| CCNC1(C(N)=O)CCN(c2ncnc3c2nc(-c2ccccc2Cl)n3-c2ccc(Cl)cc2)CC1 [Compound 2, otenabant] |  | brain exposure [4]: ~33% |
| CCOC(=O)CNC(=O)NC1(c2ccccc2)CCN(c2ncnc3c2nc(-c2ccccc2Cl)n3-c2ccc(Cl)cc2)CC1 [Compound 13f, Ethyl 2-[({1-[8-(2-chlorophenyl)-9-(4-chlorophenyl)-9H-purin-6-yl]-4-phenylpiperidin-4-yl}carbamoyl)amino]acetate] | 171 nM |  |
| CC(=O)N1CCC[C@H](Nc2ncnc3c2nc(-c2ccccc2Cl)n3-c2ccc(Cl)cc2)C1 [Compound 16d, 1-[(3S)-3-{[8-(2-Chlorophenyl)-9-(4-chlorophenyl)-9H-purin-6-yl]-amino}piperidin-1-yl]ethan-1-one] | 4450 nM |  |
| CS(=O)(=O)N1CCC[C@@H](Nc2ncnc3c2nc(-c2ccccc2Cl)n3-c2ccc(Cl)cc2)C1 [Compound 15e, 8-(2-Chlorophenyl)-9-(4-chlorophenyl)-N-[(3R)-1-methanesulfonylpiperidin-3-yl]-9H-purin-6-amine] | 346 nM |  |
| CCCCNC(=O)NC1CCN(c2ncnc3c2nc(-c2ccccc2Cl)n3-c2ccc(Cl)cc2)CC1 [Compound 17f, 3-Butyl-1-{1-[8-(2-chlorophenyl)-9-(4-chlorophenyl)-9H-purin-6-yl]piperidin-4-yl}urea] | 49 nM |  |
| CCNC(=O)N1CCC[C@H](Nc2ncnc3c2nc(-c2ccccc2Cl)n3-c2ccc(Cl)cc2)C1 [Compound 16c, (3S)-3-{[8-(2-Chlorophenyl)-9-(4-chlorophenyl)-9H-purin-6-yl]-amino}-N-ethylpiperidine-1-carboxamide] | 1150 nM |  |
| CCCCNC(=O)NC1(c2ccccc2)CCN(c2ncnc3c2nc(-c2ccccc2Cl)n3-c2ccc(Cl)cc2)CC1 [Compound 13e, 3-Butyl-1-{1-[8-(2-chlorophenyl)-9-(4-chlorophenyl)-9H-purin-6-yl]-4-phenylpiperidin-4-yl}urea] | 62 nM |  |
| CCNC(=O)NC1CCN(c2ncnc3c2nc(-c2ccccc2Cl)n3-c2ccc(Cl)cc2)CC1 [Compound 17c, 1-{1-[8-(2-Chlorophenyl)-9-(4-chlorophenyl)-9H-purin-6-yl]-piperidin-4-yl}-3-ethylurea] | 149 nM |  |
| O=C(NC1CCCCC1)NC1(c2ccccc2)CCN(c2ncnc3c2nc(-c2ccccc2Cl)n3-c2ccc(Cl)cc2)CC1 [Compound 13g, 3-{1-[8-(2-Chlorophenyl)-9-(4-chlorophenyl)-9H-purin-6-yl]-4-phenylpiperidin-4-yl}-1-cyclohexylurea] | 199 nM |  |
| CS(=O)(=O)N1CCC(Nc2ncnc3c2nc(-c2ccccc2Cl)n3-c2ccc(Cl)cc2)CC1 [Compound 14g, 8-(2-Chlorophenyl)-9-(4-chlorophenyl)-N-(1-methanesulfonylpiperidin-4-yl)-9H-purin-6-amine] | 1650 nM |  |
| NC1(c2ccccc2)CCN(c2ncnc3c2nc(-c2ccccc2Cl)n3-c2ccc(Cl)cc2)CC1 [Compound 11, 1-[8-(2-Chlorophenyl)-9-(4-chlorophenyl)-9H-purin-6-yl]-4-phe-nylpiperidin-4-amine] | 15.9 nM | MDCK-mdr1 A to B (MDCK-mdr1 cells): <1% |
| CS(=O)(=O)N1CCC[C@H](Nc2ncnc3c2nc(-c2ccccc2Cl)n3-c2ccc(Cl)cc2)C1 [Compound 16e, 8-(2-Chlorophenyl)-9-(4-chlorophenyl)-N-[(3S)-1-methanesulfonylpiperidin-3-yl]-9H-purin-6-amine] | 6040 nM |  |
| CCCCNC(=O)N1CCC(Nc2ncnc3c2nc(-c2ccccc2Cl)n3-c2ccc(Cl)cc2)CC1 [Compound 14f, N-Butyl-4-{[8-(2-chlorophenyl)-9-(4-chlorophenyl)-9H-purin-6-yl]amino}piperidine-1-carboxamide] |  | CB2/CB1 Ki ratio (CB1 [5]): >5 |
| CC(C)NC(=O)NC1CCN(c2ncnc3c2nc(-c2ccccc2Cl)n3-c2ccc(Cl)cc2)CC1 [Compound 17d, 1-{1-[8-(2-Chlorophenyl)-9-(4-chlorophenyl)-9H-purin-6-yl]-piperidin-4-yl}-3-(propan-2-yl)urea] | 133 nM |  |
| CCNC(=O)N1CCC[C@@H](Nc2ncnc3c2nc(-c2ccccc2Cl)n3-c2ccc(Cl)cc2)C1 [Compound 15c, (3R)-3-{[8-(2-Chlorophenyl)-9-(4-chlorophenyl)-9H-purin-6-yl]-amino}-N-ethylpiperidine-1-carboxamide] | 1500 nM |  |

From PMC4492447 (Journal of medicinal chemistry, 2012)
